For data set [1], the target named is T1, Voltage-dependent T-type calcium channel subunit alpha-1G (Homo sapiens, UniProt O43497). The data set is described as follows: Antagonist activity at T type calcium channel alpha1G expressed in HEK293 cells assessed as inhibition of peak currents at 10 uM by whole-cell patch-clamp method. The format is functional, cell-based.
Data set [2] can be described thus: Cmax in mouse brain at 50 mg/kg, po. Also noted: dose 50 mg/kg, route oral. Format: ADME, organism-based. In a few lines: (§1)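 Single oral gavage dose of 50 mg/kg to mice. Vehicle was DMA/Cremophor EL/PBS (10/10/80 v/v %). Plasma and brain were sampled. AUC0–t was calculated by the linear trapezoidal rule, and brain/plasma ratio was taken as AUCbrain/AUCplasma.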

Data set [3] can be described thus: Tmax in mouse brain at 50 mg/kg, po. The format is ADME, organism-based. On the set-up: dose 50 mg/kg, route oral. In a few lines:
as §1

A short description of data set [4]: Cmax in mouse plasma at 50 mg/kg, po. On the set-up: dose 50 mg/kg, route oral. Format: ADME, organism-based. Put shortly: as §1
Data set [5] in a line: Inhibition of L type calcium channel at 1 uM.
In data set [6] the target is Voltage-gated inwardly rectifying potassium channel KCNH2 (Homo sapiens, UniProt Q12809). The data set can be described thus: Inhibition of human ERG channel.
A short description of data set [7]: AUC (0 to t) in mouse plasma at 50 mg/kg, po. The format is ADME, organism-based. On the set-up: dose 50 mg/kg, route oral. In a few lines: as §1
Data set [8] is described as follows: AUC (0 to t) in mouse brain at 50 mg/kg, po. Format: ADME, organism-based. On the set-up: dose 50 mg/kg, route oral. In a few lines: as §1
A short description of data set [9]: Ratio of Cmax for mouse brain to Cmax for mouse plasma at 50 mg/kg, po. Format: ADME, organism-based. Also noted: dose 50 mg/kg, route oral.
Data set [10] is described as follows: Selectivity for T type calcium channel alpha1G over L type calcium channel.
The nature of data set [11]: Ratio of AUC (0 to t) for mouse brain to AUC (0 to t) for mouse plasma at 50 mg/kg, po. Format: ADME, organism-based. On the set-up: dose 50 mg/kg, route oral. In a few lines:
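Mice got a single oral 50 mg/kg dose in DMA/Cremophor EL/PBS (10/10/80 v/v %). Plasma and brain levels were measured to give Tmax, Cmax and AUC0–t, with AUC by the linear trapezoidal rule. Brain/plasma ratio taken from the brain and plasma parameters (B/P = AUC_brain/AUC_plasma).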

Data set [12] can be described thus: Tmax in mouse plasma at 50 mg/kg, po. Also noted: dose 50 mg/kg, route oral. The format is ADME, organism-based. In a few lines:
as §1

The target of data set [13] is T1, Voltage-dependent T-type calcium channel subunit alpha-1G. The data set is described as follows: Antagonist activity at T type calcium channel alpha1G expressed in HEK293 cells assessed as inhibition of peak currents by whole-cell patch-clamp method.
The nature of data set [14]: Ratio of IC50 for human ERG channel to IC50 for T type calcium channel alpha1G.
The nature of data set [15]: Metabolic stability in mouse liver. The format is ADME, tissue-based. To be noted: liver (preparation not stated).
Data set [16] concerns the target T1, Voltage-dependent T-type calcium channel subunit alpha-1G. The data set is described as follows: Antagonist activity at T type calcium channel alpha1G expressed in HEK293 cells assessed as inhibition of peak currents at 1 uM by whole-cell patch-clamp method. Format: functional, cell-based.
Data set [17] shares this target. The data set can be described thus: Antagonist activity at T type calcium channel alpha1G expressed in HEK293 cells assessed as inhibition of peak currents by whole-cell patch-clamp method. Format: functional, cell-based. Put shortly:
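Whole-cell patch clamp on HEK293 cells expressing alpha1G. External solution contained 140 mM NaCl, CaCl2, 10 mM Hepes and 10 mM glucose at pH 7.4. Pipettes were 3–4 MΩ, with Mg-ATP in the internal solution. Currents were evoked every 15 s by a 50 ms step from −100 to −30 mV. IC50 came from dose–response fits of peak current inhibition.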

Molecules are shown by their SMILES.

T1 sequence (O43497 whole entry): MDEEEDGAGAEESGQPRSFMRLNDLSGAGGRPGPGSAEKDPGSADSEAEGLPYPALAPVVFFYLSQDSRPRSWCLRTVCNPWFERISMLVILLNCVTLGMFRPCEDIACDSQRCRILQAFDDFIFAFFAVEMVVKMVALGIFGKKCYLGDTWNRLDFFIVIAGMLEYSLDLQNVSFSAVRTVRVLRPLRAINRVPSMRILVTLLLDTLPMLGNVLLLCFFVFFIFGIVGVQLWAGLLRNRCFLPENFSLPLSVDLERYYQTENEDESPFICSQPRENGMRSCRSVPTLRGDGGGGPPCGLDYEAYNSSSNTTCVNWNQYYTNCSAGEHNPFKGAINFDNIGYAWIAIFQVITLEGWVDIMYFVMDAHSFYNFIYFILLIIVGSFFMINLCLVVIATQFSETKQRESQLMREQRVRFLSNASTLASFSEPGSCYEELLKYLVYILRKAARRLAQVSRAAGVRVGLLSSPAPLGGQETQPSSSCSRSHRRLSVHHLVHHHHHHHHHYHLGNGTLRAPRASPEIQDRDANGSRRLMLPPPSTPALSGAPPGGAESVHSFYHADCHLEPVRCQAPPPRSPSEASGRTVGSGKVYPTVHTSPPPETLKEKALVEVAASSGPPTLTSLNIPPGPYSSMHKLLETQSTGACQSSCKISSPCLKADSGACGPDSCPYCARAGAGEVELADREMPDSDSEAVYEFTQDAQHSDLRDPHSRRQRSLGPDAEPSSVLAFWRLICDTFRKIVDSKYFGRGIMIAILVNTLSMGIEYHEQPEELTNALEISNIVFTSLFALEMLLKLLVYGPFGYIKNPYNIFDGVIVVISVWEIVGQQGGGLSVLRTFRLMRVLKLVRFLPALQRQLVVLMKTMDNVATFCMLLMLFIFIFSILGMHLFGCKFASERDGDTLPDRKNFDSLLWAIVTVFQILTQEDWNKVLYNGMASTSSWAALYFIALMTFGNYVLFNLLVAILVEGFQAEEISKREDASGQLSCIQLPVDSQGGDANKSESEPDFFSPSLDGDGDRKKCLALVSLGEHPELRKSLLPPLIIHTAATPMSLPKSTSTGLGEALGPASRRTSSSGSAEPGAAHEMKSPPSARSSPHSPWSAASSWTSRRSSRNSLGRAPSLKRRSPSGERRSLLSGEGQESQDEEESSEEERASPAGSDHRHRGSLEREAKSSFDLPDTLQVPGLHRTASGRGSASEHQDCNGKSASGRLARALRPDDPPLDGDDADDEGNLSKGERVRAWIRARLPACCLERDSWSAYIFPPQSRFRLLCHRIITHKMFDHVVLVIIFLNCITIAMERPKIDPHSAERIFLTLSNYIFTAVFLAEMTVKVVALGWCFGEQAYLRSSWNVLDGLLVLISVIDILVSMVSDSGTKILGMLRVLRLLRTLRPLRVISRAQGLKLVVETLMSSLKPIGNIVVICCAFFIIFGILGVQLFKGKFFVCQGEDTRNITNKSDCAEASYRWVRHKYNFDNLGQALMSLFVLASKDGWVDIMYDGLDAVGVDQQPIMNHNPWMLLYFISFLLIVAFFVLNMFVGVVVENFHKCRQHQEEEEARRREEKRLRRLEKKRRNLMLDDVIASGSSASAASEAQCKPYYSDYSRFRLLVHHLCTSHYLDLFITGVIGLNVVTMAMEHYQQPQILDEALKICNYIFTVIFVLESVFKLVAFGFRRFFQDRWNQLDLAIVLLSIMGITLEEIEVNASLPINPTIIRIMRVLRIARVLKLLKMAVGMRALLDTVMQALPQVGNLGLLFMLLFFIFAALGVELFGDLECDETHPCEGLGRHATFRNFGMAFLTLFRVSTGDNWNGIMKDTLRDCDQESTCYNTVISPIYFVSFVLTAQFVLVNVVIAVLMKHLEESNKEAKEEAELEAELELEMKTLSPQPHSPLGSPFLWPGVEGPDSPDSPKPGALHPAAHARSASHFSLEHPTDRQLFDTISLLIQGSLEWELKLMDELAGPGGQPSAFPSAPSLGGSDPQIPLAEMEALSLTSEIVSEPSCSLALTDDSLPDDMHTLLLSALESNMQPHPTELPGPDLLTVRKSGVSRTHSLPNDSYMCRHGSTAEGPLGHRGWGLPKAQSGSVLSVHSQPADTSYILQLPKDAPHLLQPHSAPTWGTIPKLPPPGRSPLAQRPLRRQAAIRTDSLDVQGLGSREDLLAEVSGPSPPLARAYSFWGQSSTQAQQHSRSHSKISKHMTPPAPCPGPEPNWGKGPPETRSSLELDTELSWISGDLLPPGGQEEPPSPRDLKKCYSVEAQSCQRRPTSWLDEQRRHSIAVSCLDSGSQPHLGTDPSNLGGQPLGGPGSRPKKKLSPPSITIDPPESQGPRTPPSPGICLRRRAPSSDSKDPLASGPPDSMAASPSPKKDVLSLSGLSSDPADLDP
Voltage-gated inwardly rectifying potassium channel KCNH2, sequence (Q12809 whole entry): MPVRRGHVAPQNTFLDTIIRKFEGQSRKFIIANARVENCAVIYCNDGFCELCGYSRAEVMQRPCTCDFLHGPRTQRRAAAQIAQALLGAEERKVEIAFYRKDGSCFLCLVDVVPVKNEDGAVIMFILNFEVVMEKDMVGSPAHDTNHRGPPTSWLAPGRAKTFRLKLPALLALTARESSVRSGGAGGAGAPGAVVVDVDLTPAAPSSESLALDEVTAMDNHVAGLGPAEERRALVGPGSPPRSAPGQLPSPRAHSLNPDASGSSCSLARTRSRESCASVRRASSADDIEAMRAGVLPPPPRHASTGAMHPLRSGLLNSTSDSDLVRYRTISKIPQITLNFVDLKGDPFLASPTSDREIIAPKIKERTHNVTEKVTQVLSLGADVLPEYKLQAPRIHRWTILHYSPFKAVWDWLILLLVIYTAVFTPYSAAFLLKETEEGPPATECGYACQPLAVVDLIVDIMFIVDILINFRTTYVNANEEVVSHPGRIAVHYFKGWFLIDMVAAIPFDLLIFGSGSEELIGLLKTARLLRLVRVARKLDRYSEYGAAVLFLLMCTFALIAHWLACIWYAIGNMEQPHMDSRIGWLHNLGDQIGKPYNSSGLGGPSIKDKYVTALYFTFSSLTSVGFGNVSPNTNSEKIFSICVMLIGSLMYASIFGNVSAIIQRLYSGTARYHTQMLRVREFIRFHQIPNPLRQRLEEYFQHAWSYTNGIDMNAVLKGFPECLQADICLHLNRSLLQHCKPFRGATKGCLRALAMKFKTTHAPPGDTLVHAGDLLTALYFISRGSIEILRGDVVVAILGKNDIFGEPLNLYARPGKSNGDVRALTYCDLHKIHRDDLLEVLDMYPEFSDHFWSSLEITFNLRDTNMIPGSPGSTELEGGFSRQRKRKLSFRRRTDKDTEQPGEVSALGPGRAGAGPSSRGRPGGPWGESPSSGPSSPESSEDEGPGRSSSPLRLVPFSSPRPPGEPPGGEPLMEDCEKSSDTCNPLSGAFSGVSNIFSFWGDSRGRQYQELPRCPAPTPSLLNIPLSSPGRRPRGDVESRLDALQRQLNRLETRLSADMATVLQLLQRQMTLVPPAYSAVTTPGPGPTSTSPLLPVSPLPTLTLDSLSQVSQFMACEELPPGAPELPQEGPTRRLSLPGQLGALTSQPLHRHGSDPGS

As for `COC(=O)C(CCCN(C)CCCc1nc2ccccc2[nH]1)(c1ccc(OC)cc1)C(C)C` (stereo not drawn), the inhibition in [1] worked out at 93.5%. Still for that read-out and setting: next, `CCOC(=O)C(CCCN1CCN(Cc2ccc(OC)cc2)CC1)(c1ccccc1)C(C)C` (stereo not drawn): 96.3%. Take `CCOC(=O)C(CCCN(C)CCCc1nc2cc(C)c(C)cc2[nH]1)(c1ccccc1)C(C)C` (stereo not drawn): the inhibition in data set [1] worked out at 91.4%. `COC(=O)C(CCCN(C)CCCc1nc2ccccc2[nH]1)(c1ccc(Br)cc1)C(C)C` (stereo not drawn): the Cmax in [2] was determined as 274 ng/mL; in data set [4] it was 1620 ng/mL. The Tmax in data set [3] and in data set [12] was 1 h throughout. Besides, the inhibition amounted to 0% in [5] and 96.9% in [1]. Besides, the IC50 is 178 nM in data set [6] and 8.17 nM in data set [13]. Besides, the exposure AUC(0-t) amounted to 3900 ng·h/mL in data set [7] and 973 ng·h/mL in data set [8]. Moreover, the results for the concentration ratio (Kp) in [9] and in [11] were 0.17 and 0.25, respectively. In data set [10], the Selectivity Index was above 1000. For the same compound, the Ratio IC50 in [14] was determined as 21.8. Further, in [15], the half-life is 60 min. For the compound `COC(=O)C(CCCN(C)CCCc1nc2cc(C)c(C)cc2[nH]1)(c1ccc(Br)cc1)C(C)C` (stereo not drawn), the inhibition in data set [16] worked out at 94.2%. Turning to `CCOC(=O)C(CCCN1CCN(Cc2ccc(F)cc2)CC1)(c1ccccc1)C(C)C` (stereo not drawn), the inhibition in data set [1] is 94%. On to `CCOC(=O)C(CCCN(C)CCCc1nc2ccccc2[nH]1)(c1ccccc1)C(C)C` (stereo not drawn), for which, in [1], the inhibition is 98.3%. Same read-out and setting: to `COC(=O)C(CCCN1CCN(Cc2ccc(OC)cc2)CC1)(c1ccc(Br)cc1)C(C)C` (stereo not drawn) belongs 96%. As to `COC(=O)C(CCCN1CCN(c2ccccc2OC)CC1)(c1ccc(Br)cc1)C(C)C` (stereo not drawn), in data set [17], the IC50 stood at 95 nM. Further, the inhibition in data set [1] is 94.1%. As to `COC(=O)C(CCCN1CCN(Cc2cccc(C(F)(F)F)c2)CC1)(c1ccc(Br)cc1)C(C)C` (stereo not drawn), the concentration for half-maximal inhibition (IC50) in data set [17] is 280 nM. In [1], the inhibition turned out to be 93%.

For the compound `COC(=O)C(CCCN(C)CCCc1nc2cc(OC)ccc2[nH]1)(c1ccc(OC)cc1)C(C)C` (stereo not drawn), the inhibition in [1] stood at 91.7%.

As to `COC(=O)C(CCCN1CCN(Cc2ccc(OC)c(OC)c2OC)CC1)(c1ccc(Br)cc1)C(C)C` (stereo not drawn), the inhibition in data set [1] worked out at 95.1%. As to `COC(=O)C(CCCN(C)CCCc1nc2cc(OC)ccc2[nH]1)(c1ccc(Br)cc1)C(C)C` (stereo not drawn), in [1], the inhibition was 94.5%. On the same count and under the same terms, to `COC(=O)C(CCCN1CCN(Cc2cccc(C)c2)CC1)(c1ccc(Br)cc1)C(C)C` (stereo not drawn) belongs 94.9%; to `COC(=O)C(CCCN1CCN(Cc2cccc(F)c2)CC1)(c1ccc(Br)cc1)C(C)C` (stereo not drawn), 89.3%; to `COC(=O)C(CCCN1CCN(Cc2ccc(F)cc2)CC1)(c1ccc(Br)cc1)C(C)C` (stereo not drawn), 96.5%. Consider `COC(=O)C(CCCN1CCN(Cc2ccccc2F)CC1)(c1ccc(Br)cc1)C(C)C` (stereo not drawn), for which the inhibition in data set [1] was 90.4%.

The record behind these values is ChEMBL document CHEMBL1155867, “Synthesis and evaluation of alpha,alpha'-disubstituted phenylacetate derivatives for T-type calcium channel blockers” (Bioorg Med Chem Lett, 2008).
